From ChEMBL document CHEMBL4411287, “Discovery and optimization of a series of 3-substituted indazole derivatives as multi-target kinase inhibitors for the treatment of lung squamous cell carcinoma” (Eur J Med Chem, 2019)
pIC50: −log10 of the molar value. Values belong to the compound of their own block, whether it stands above or below them.

How the values were obtained:
[1] = target: T1, Discoidin domain-containing receptor 2 (Homo sapiens) (UniProt Q16832); experiment: Inhibition of DDR2 (unknown origin) at 1000 nM using poly (Glu, Tyr) 4:1 substrate after 60 mins by ELISA relative to control
T1 sequence (whole entry): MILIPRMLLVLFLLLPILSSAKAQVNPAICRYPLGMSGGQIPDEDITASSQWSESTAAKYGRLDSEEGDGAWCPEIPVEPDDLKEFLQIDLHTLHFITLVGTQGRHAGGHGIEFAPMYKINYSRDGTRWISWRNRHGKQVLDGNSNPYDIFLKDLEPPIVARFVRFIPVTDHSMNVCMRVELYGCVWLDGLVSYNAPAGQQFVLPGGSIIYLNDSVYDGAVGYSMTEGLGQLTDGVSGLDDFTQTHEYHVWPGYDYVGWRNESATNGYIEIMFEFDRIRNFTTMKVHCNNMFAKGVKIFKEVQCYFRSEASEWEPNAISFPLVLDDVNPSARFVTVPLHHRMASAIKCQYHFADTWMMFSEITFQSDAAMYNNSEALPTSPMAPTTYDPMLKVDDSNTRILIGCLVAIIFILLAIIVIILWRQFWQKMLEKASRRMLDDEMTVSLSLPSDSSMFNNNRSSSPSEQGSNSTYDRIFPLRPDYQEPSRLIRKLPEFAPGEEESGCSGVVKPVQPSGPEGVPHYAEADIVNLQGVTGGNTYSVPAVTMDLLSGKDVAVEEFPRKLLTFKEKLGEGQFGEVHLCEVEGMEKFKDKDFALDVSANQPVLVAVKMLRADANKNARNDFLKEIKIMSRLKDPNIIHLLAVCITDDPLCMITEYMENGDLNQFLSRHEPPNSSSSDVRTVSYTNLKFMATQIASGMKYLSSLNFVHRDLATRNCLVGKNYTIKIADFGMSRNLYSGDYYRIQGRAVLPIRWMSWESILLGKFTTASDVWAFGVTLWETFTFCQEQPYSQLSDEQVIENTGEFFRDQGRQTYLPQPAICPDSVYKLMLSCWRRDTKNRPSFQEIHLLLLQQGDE
How it was run: (§1)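 ELISA with purified recombinant DDR2 on poly(Glu,Tyr) 4:1 precoated at 20 µg/mL. 10 µM ATP in HEPES pH 7.4 buffer with MgCl2, MnCl2, Na3VO4 and DTT, 1% DMSO; 60 min at 37 °C. Phosphotyrosine detected by PY99 and HRP anti-mouse IgG with o-phenylenediamine at A490. Inhibition = 1−A490/A490control; two separate experiments.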

[2] = target: T1, Discoidin domain-containing receptor 2 (Homo sapiens); experiment: Inhibition of DDR2 (unknown origin) at 100 nM using poly (Glu, Tyr) 4:1 substrate after 60 mins by ELISA relative to control; how it was run: as §1
[3] = target: T2, Discoidin domain-containing receptor 2 (Homo sapiens, UniProt Q16832); experiment: Inhibition of DDR2 (unknown origin) using poly (Glu, Tyr) 4:1 substrate after 60 mins by ELISA
T2 sequence (Q16832 whole entry): T1 sequence (whole entry)

KG-1 = experiment: Antiproliferative activity against human KG1 cells after 72 hrs by CCK8 assay; details: KG-1, 72 h
NCI-H2286 [4] = experiment: Antiproliferative activity against human NCI-H2286 cells after 72 hrs by CCK8 assay; details: NCI-H2286, 72 h
[5] = AUC (0 to t) in ICR(CD-1) mouse at 10 mg/kg, po administered via gavage by triple quadrupole mass spectrometric analysis; assay type: ADME, organism-based; details: in vivo
How it was run: (§2)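 Oral gavage at 1 mg/mL in 1% Tween80/water to male ICR mice (18-22 g, n=3). Plasma sampled at 0.25, 0.5, 1, 2, 4, 8 and 24 h, protein precipitated with methanol:acetonitrile (1:1) containing internal standard, and quantified by UPLC-triple quadrupole MS. AUC and MRT were taken from per-animal time-concentration curves. Cmax is the maximum plasma level and Tmax the time to reach it.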

[6] = Tmax in ICR(CD-1) mouse at 10 mg/kg, po administered via gavage by triple quadrupole mass spectrometric analysis; assay type: ADME, organism-based; details: in vivo
How it was run: (§3)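 Dosed by gavage at 1 mg/mL in 1% Tween80/water to male ICR mice, 18-22 g, n=3. Blood taken at 0.25, 0.5, 1, 2, 4, 8 and 24 h. Plasma precipitated with methanol:acetonitrile (1:1) containing internal standard, then UPLC-MS/MS on a C18 column with an ammonium acetate/formic acid–acetonitrile gradient. Tmax read directly from the data; MRT calculated per animal from concentration–time curves.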

[7] = Cmax in ICR(CD-1) mouse at 10 mg/kg, po administered via gavage by triple quadrupole mass spectrometric analysis; assay type: ADME, organism-based; set-up: dose 10 mg/kg, route oral; details: in vivo; how it was run: as §2
[8] = AUC (0 to infinity) in ICR(CD-1) mouse at 10 mg/kg, po administered via gavage by triple quadrupole mass spectrometric analysis; assay type: ADME, organism-based; set-up: dose 10 mg/kg, route oral, time infinity; details: in vivo; how it was run: as §2
[9] = Half life in ICR(CD-1) mouse at 10 mg/kg, po administered via gavage by triple quadrupole mass spectrometric analysis; assay type: ADME, organism-based; details: in vivo; how it was run: as §2
[10] = MRT in ICR(CD-1) mouse at 10 mg/kg, po administered via gavage by triple quadrupole mass spectrometric analysis; assay type: ADME, organism-based; details: in vivo; how it was run: as §3
NCI-H2286 [11] = experiment: Antiproliferative activity against human NCI-H2286 cells at 100 nM after 72 hrs by CCK8 assay relative to control; assay type: functional
[12] = target: Fibroblast growth factor receptor 1 (Homo sapiens, UniProt P11362); experiment: Inhibition of FGFR1 (unknown origin) after 60 mins by ELISA
Fibroblast growth factor receptor 1, sequence (P11362 whole entry): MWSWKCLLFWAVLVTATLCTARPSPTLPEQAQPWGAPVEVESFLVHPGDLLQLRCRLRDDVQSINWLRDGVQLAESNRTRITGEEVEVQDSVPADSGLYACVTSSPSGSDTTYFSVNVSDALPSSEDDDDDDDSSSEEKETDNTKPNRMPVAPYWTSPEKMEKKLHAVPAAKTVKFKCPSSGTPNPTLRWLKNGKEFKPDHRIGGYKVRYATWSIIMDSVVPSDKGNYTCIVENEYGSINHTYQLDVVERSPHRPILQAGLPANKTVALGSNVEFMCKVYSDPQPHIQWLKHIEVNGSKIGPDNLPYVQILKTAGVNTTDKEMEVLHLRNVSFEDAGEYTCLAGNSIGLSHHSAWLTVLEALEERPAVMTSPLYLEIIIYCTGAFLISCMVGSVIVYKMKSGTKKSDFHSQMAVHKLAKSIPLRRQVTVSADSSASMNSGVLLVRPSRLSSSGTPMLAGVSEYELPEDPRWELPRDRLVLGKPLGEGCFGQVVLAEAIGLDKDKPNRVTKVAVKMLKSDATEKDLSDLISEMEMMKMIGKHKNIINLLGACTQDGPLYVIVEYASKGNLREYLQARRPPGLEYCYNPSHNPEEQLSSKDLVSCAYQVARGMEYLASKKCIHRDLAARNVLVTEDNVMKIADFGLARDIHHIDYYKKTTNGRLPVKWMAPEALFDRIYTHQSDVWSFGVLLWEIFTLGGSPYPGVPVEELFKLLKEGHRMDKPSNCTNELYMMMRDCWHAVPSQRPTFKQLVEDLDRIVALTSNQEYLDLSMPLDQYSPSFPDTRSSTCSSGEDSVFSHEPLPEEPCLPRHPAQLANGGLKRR

SMILES: Cc1ccc(C(=O)Nc2cc(CN3CCN(CCO)CC3)cc(C(F)(F)F)c2)cc1-c1ccc2cn[nH]c2c1
pIC50 [3]: 8.47

SMILES: Cc1ccc(C(=O)Nc2cccc(C(F)(F)F)c2)cc1-c1ccc2c(-c3ccc(N4CCN(C)CC4)cc3)n[nH]c2c1
AUC(0-t) [5]: 44 ng·h/mL
pIC50 (KG-1): 6.87
Tmax [6]: 1.33 h
pIC50 (NCI-H2286 [4]): 7.05
Cmax [7]: 15.9 ng/mL
pIC50 [3]: 8.06

SMILES: Cc1ccc(C(=O)Nc2cccc(C(F)(F)F)c2)cc1-c1ccc2c(-c3cnn(C)c3)n[nH]c2c1
AUC(0-t) [5]: 3480 ng·h/mL
pIC50 (KG-1): 7.18
AUC(0-inf) [8]: 3480 ng·h/mL
Tmax [6]: 1.17 h
pIC50 (NCI-H2286 [4]): 7.61
half-life [9]: 2.75 h
MRT [10]: 3.26 h
Cmax [7]: 890 ng/mL
pIC50 [3]: 8.36

SMILES: Cc1ccc(C(=O)Nc2cccc(C(F)(F)F)c2)cc1-c1ccc2c(-c3cnn(CCN4CCOCC4)c3)n[nH]c2c1
pIC50 (KG-1): 6.94
Activity (NCI-H2286 [11]): 49%
pIC50 [3]: 8.59

SMILES: CCCn1cc(-c2n[nH]c3cc(-c4cc(C(=O)Nc5cccc(C(F)(F)F)c5)ccc4C)ccc23)cn1
pIC50 (KG-1): 6.45
Activity (NCI-H2286 [11]): 41%
pIC50 [3]: 8.49

SMILES: Cc1ccc(C(=O)Nc2cccc(C(F)(F)F)c2)cc1-c1ccc2c(-c3ccc(CN4CCN(C)CC4)cc3)n[nH]c2c1
pIC50 (KG-1): 6.92
Activity (NCI-H2286 [11]): 13%
pIC50 [3]: 8.21

SMILES: Cc1ccc(C(=O)Nc2cccc(C(F)(F)F)c2)cc1-c1ccc2c(-c3cn[nH]c3)n[nH]c2c1
pIC50 (KG-1): < 6.00
pIC50 (NCI-H2286 [4]): < 6.00
pIC50 [3]: 7.25
pIC50 [12]: < 7.00

SMILES: Cc1ccc(C(=O)Nc2cccc(C(F)(F)F)c2)cc1-c1ccc2c(-c3cnn(C4CCOC4)c3)n[nH]c2c1 (stereo not given)
pIC50 (KG-1): 6.52
pIC50 (NCI-H2286 [4]): 7.16
pIC50 [3]: 8.21

SMILES: Cc1ccc(C(=O)Nc2ccc(N3CCN(C)CC3)cc2)cc1-c1ccc2cn[nH]c2c1
inhibition [2]: 25.8%

SMILES: Cc1ccc(C(=O)Nc2cccc(C(F)(F)F)c2)cc1-c1ccc2c(-c3cnn(C(C)C)c3)n[nH]c2c1
pIC50 (KG-1): 6.34
Activity (NCI-H2286 [11]): 31%
pIC50 [3]: 8.11

The next lines start with results.

inhibition [1]: 84.7%
inhibition [2]: 58.2%
SMILES: O=C(Nc1cccc(C(F)(F)F)c1)c1cccc(-c2ccc3cn[nH]c3c2)c1

pIC50 [3]: 8.10
SMILES: Cc1ccc(C(=O)NCc2cccc(C(F)(F)F)c2)cc1-c1ccc2cn[nH]c2c1

pIC50 (NCI-H2286 [4]): 6.85
pIC50 [3]: 7.67
SMILES: Cc1ccc(C(=O)Nc2cccc(C(F)(F)F)c2)cc1-c1ccc2c(-c3ccc(N4CCOCC4)cc3)n[nH]c2c1
pIC50 (KG-1): 6.25

pIC50 [3]: 8.06
SMILES: Cc1ccc(C(=O)Nc2cccc(C(F)(F)F)c2)cc1-c1ccc2c(-c3ccc(N4CCC(N5CCOCC5)CC4)cc3)n[nH]c2c1
pIC50 (KG-1): 6.75

inhibition [1]: 53.3%
inhibition [2]: 20.1%
SMILES: O=C(Nc1cccc(-c2ccc3cn[nH]c3c2)c1)Nc1cccc(C(F)(F)F)c1

AUC(0-t) [5]: 552 ng·h/mL
AUC(0-inf) [8]: 563 ng·h/mL
Tmax [6]: 1.33 h
pIC50 (NCI-H2286 [4]): 7.25
half-life [9]: 2.75 h
MRT [10]: 3.96 h
Cmax [7]: 170 ng/mL
pIC50 [3]: 8.42
SMILES: Cc1ccc(C(=O)Nc2cccc(C(F)(F)F)c2)cc1-c1ccc2c(-c3cnn(C4CCN(C)CC4)c3)n[nH]c2c1
pIC50 (KG-1): 7.03

pIC50 [3]: 7.17
SMILES: COc1ccc(NC(=O)c2cccc(C(F)(F)F)c2)cc1-c1ccc2cn[nH]c2c1

inhibition [2]: 41.8%
SMILES: Cc1c(NC(=O)c2cccc(C(F)(F)F)c2)cccc1-c1ccc2cn[nH]c2c1

pIC50 [3]: 7.12
SMILES: Cc1ccc(C(=O)Nc2cccc(CN3CCN(C)CC3)c2)cc1-c1ccc2cn[nH]c2c1

inhibition [2]: 37.3%
SMILES: Cc1ccc(-c2ccc3cn[nH]c3c2)cc1NC(=O)c1cccc(C(F)(F)F)c1

pIC50 [3]: 8.33
SMILES: Cc1ccc(C(=O)Nc2cc(CN3CCN(C)CC3)cc(C(F)(F)F)c2)cc1-c1ccc2cn[nH]c2c1
